Screening results (PubChem)
TRPC4 act: activators of mouse TRPC4 channel, primary screen, Fluo4 calcium, HEK293 TRPC4beta/mu-opioid cells. Short transient receptor potential channel 4 (Mus musculus), Q9QUQ5. Fluo4 calcium fluorescence; hits give high values. B-score at 10 µM. actives 0.49% (n = 310,000);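 active = B-score above 5 SD of library B-scores, and initial fluorescence ratio not above library mean plus 5 SD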;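 note: positive B-score marks a calcium rise read as TRPC4 activation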
Target sequence (Q9QUQ5 whole entry, looked up): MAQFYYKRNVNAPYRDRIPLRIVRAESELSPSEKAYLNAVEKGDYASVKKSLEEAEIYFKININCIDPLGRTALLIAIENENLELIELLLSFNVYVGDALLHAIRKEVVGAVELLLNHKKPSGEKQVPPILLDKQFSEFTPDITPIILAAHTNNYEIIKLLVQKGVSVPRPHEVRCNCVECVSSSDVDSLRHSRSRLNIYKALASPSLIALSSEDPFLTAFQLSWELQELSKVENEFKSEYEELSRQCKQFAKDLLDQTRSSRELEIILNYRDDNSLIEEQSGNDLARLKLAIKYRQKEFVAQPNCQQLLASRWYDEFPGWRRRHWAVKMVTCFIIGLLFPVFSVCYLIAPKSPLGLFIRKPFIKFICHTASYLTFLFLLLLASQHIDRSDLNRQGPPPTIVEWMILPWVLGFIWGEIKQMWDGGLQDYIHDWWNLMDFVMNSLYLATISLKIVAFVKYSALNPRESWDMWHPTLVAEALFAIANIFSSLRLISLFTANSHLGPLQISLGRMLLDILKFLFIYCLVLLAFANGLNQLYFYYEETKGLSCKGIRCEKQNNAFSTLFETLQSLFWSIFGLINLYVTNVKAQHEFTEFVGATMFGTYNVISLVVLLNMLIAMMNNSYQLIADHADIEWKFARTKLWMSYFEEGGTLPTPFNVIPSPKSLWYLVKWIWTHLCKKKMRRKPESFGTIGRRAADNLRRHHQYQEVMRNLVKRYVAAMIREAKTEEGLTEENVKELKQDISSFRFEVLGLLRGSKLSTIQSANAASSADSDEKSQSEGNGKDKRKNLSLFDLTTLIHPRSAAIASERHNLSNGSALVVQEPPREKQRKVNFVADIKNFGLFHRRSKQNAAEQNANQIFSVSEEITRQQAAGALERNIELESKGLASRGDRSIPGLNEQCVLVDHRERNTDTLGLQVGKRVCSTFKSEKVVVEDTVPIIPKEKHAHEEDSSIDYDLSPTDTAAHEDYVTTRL
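System – HEK293 cells stably co-expressing mouse TRPC4beta and mu-opioid receptor · Signal – Fluo4 calcium-sensitive dye fluorescence, kinetic, 1 Hz baseline · Benchmarks – buffer (low) and maximal DAMGO (high) · Read-out – B score of integrated fluorescence ratio per well · Incubation – dye loading 45 min room temperature, 110 s kinetic read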
TRPC4 PAM: positive allosteric modulators of TRPC4, primary screen, cell-based, mouse TRPC4beta, HEK293 mu-opioid, Fluo-4 calcium | AID 2227, 2009 | B-score at 10 µM | actives 0.42% (n = 310,000) | Short transient receptor potential channel 4 (Mus musculus), Q9QUQ5 | DAMGO EC20, Fluo-4 Ca2+ flux; hits give high values;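 active = B-score of calcium response area above 5 SD of library B-scores, with initial fluorescence ratio within 5 SD of library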
TRPC6 inh: mouse TRPC6 channel inhibitors, primary screen, cell-based, HEK293, membrane potential dye. Short transient receptor potential channel 6 (Mus musculus), Q61143. ACh-evoked depolarization; hits give low values. B-score at 10 µM. actives 1.1% (n = 310,000). AID 2553, 2010;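 active = B-score under library mean minus 3 SD, initial fluorescence not abnormally high, positive integrated signal ratio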;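 note: B-score derived from integrated fluorescence ratio over the kinetic read; more negative B-score means stronger inhibition of depolarization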
TRPC4 block: inhibitors of mouse TRPC4 channel, primary screen, Fluo4 calcium, HEK293 TRPC4beta/mu-opioid cells; DAMGO-evoked Fluo4 calcium flux; hits give low values; B-score at 10 µM; actives 0.39% (n = 300,000); Short transient receptor potential channel 4 (Mus musculus), Q9QUQ5;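 active = B-score over 3 SD under the library average, no early fluorescence shift, positive overall ratio signal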
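material = TRPC4beta/mu-opioid receptor HEK293 cell line | probe or stimulus = sequential submaximal and maximal DAMGO stimulation | compound dosing = one concentration per compound | measured by = Fluo4 Ca2+ flux fluorescence | evaluation = integrated fluorescence ratio relative to baseline, converted to per-well B score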
TRPC6 act: mouse TRPC6 channel activators, primary screen, cell-based, HEK293, membrane potential dye; Short transient receptor potential channel 6 (Mus musculus), Q61143; HEK293-TRPC6 membrane potential dye fluorescence; hits give high values; B-score at 10 µM; actives 0.13% (n = 310,000); AID 2550, 2010;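 active = B-score of the integrated fluorescence ratio above library mean plus 3 SD, and starting fluorescence ratio within library mean plus 5 SD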;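 note: higher score means more depolarization so channel activation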
TRPC4 spec 2: second selectivity test of TRPC6 inhibitors: effect on mouse TRPC4; shares compounds with TRPC6 inh; HEK293 TRPC4/MOR, membrane potential dye fluorescence; channel activated by saturating DAMGO dose; actives 42% (n = 920); inhibition, % at 10 µM;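 active = compounds whose fluorescence signal differed from control wells by over 3 SD, either direction, in both duplicate plates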
TRPC4 spec: mouse TRPC4 modulation by TRPC6 hits, confirmation, selectivity assay for TRPC6 inhibitor project, cell-based, HEK293 TRPC4/mu-opioid, membrane potential dye | shares compounds with TRPC6 inh | membrane potential fluorescence | activity change, negative = inhibition, % at 10 µM | actives 61% (n = 920) | AID 2777, 2010;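 active = rise or fall in signal beyond 3 SD of buffer-only wells in both replicate plates, either sign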;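 note: integrated kinetic ratio of fluorescence range over baseline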
HEK293 MPD ctr 2-1: nonspecific membrane potential effects, parental HEK293, confirmation, counter-screen for TRPC6 inhibitor project, cell-based, second counter screen; shares compounds with TRPC6 inh; parental HEK293 membrane potential dye fluorescence; maximal acetylcholine challenge after compound addition; signal change vs control, % at 10 µM; actives 31% (n = 920); AID 2779, 2010;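 active = membrane potential signal moving either way by over 3 SD of the maximum-effect control, in both duplicate plates, meaning non-specific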
HEK293 MPD ctr-1: membrane potential modulation in parental HEK293, confirmation, counter-screen for TRPC6 inhibitor project, cell-based. shares compounds with TRPC6 inh. parental HEK293 membrane potential dye fluorescence. membrane potential signal change, % at 10 µM. actives 60% (n = 920);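 active = membrane potential signal shifting up or down by more than 3 SD of buffer-only wells, on both duplicate plates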
HEK293 MPD ctr-2: parental HEK293 membrane potential modulation, confirmation, counter-screen for TRPC6 modulator project, cell-based; shares compounds with TRPC6 inh; membrane potential dye fluorescence; membrane potential signal change, % at 10 µM; actives 51% (n = 2,400); AID 488924, 2010;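 active = membrane potential signal moves up or down beyond 5 SD from buffer-only wells, on both duplicate plates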
HEK293 MPD ctr 2-2: second counter-screen for TRPC6 modulators: effect in parental HEK293 cells; shares compounds with TRPC6 inh; membrane potential dye fluorescence; after compound, maximal acetylcholine stimulation; inhibition, % at 10 µM; actives 14% (n = 2,400);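 active = membrane potential signal drops by more than 5 SD from the mean control signal, in both duplicate plates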
TRPC4/MOR mod: TRPC4 modulation by TRPC6 hit compounds, confirmation, selectivity assay for TRPC6 modulator project, cell-based, HEK293 TRPC4/mu-opioid, membrane potential dye, mouse; shares compounds with TRPC6 inh; membrane potential fluorescence; percent change from control (negative = decrease, positive = increase), % at 10 µM; actives 69% (n = 2,400); AID 488927, 2010;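 active = membrane potential signal moved up or down beyond 5 SD of buffer control wells, in both duplicate plates, actives on both sides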
TRPC4 ctr inh 2: mouse TRPC4 off-target activity of TRPC6 modulators, second screen. shares compounds with TRPC6 inh. HEK293 TRPC4/mu-opioid, membrane potential dye fluorescence; stimulated with maximal-effect DAMGO. inhibition, % at 10 µM. actives 55% (n = 2,400). AID 488928;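 active = drop in membrane potential signal beyond 5 SD of the control wells in both duplicate plates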;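 note: TRPC4 counter screen for TRPC6 hits run under conditions tuned for TRPC6 not TRPC4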
TRPC6 block conf: mouse TRPC6 channel inhibitors, confirmation, HEK293 cells, membrane potential dye, duplicate; inhibition, % at 10 µM; shares compounds with TRPC6 inh; ACh-evoked depolarization; actives 43% (n = 3,300);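 active = fluorescence ratio falls more than 5 SD below the full-stimulation control mean, in both duplicate runs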;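 note: integrated fluorescence ratio of peak minus minimum over baseline after agonist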
TRPC6 act conf: mouse TRPC6 channel activators, confirmation, HEK293 cells, membrane potential dye, duplicate; shares compounds with TRPC6 inh; HEK293-TRPC6 membrane potential dye fluorescence, FDSS; activation, % at 10 µM; actives 11% (n = 2,800); AID 488961, 2010;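 active = ratio signal rise beyond 5 SD above unstimulated control wells' mean, seen in both duplicate runs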
Each line names hits and unclear results; the compound was inactive in the other large screens (follow-up assays come after a bar, where shown). This is a sample that favours compounds with a hit; in the whole collection about 2.3% have one here.

CCOC(=O)c1ccc(COC(=O)c2ccc3c(c2)-c2ccccc2C3=O)cc1	none
FC(F)(F)c1cnc(N2CCSCC2)c(Cl)c1	none
COc1ccc(CCn2c(=N)c(C(=O)NCCN3CCOCC3)cc3c(=O)n4ccccc4nc32)cc1OC	TRPC6 inh -5.6 | HEK293 MPD ctr-2 152% | HEK293 MPD ctr 2-2 109% | TRPC4/MOR mod 54% | TRPC4 ctr inh 2 44% | TRPC6 block conf 64%
O=C(O)[C@H](Cc1ccccc1)N1C(=O)c2c(Cl)c(Cl)c(Cl)c(Cl)c2C1=O	none
O=C(NCCCN1CCCC1)c1cc2c(Cl)nc3ccccc3c2s1	TRPC6 inh -6.6 | HEK293 MPD ctr-2 inactive | HEK293 MPD ctr 2-2 inactive | TRPC4/MOR mod inactive | TRPC4 ctr inh 2 35.0% | TRPC6 block conf inactive | TRPC6 act conf inactive
Cc1cc(N2CCN(C(=O)Nc3ccccc3C#N)CC2)c2ccccc2n1	TRPC6 inh -6.7 | HEK293 MPD ctr-2 -230% | HEK293 MPD ctr 2-2 inactive | TRPC4/MOR mod -40% | TRPC4 ctr inh 2 44% | TRPC6 block conf 42% | TRPC6 act conf inactive
N/C(Cn1cncn1)=N\NC(=O)C(=O)Nc1cccc(C(F)(F)F)c1	none
Cc1nc(SCC(=O)c2ccccc2)c(C#N)c(-c2ccco2)c1C(=O)NCc1ccco1	TRPC6 act 14 | HEK293 MPD ctr-2 220% | HEK293 MPD ctr 2-2 inactive | TRPC4/MOR mod 16% | TRPC4 ctr inh 2 inactive | TRPC6 block conf inactive | TRPC6 act conf 52%
C=CCn1c(SCc2cc(C(C)=O)ccc2OCC)nc2ccccc2c1=O	none
Cc1onc(-c2ccccc2)c1C(=O)NCc1ccc2c(c1)OCO2	none
COc1ccc(CCNC(=O)c2cc3c(=O)n4ccccc4nc3n(CCCN3CCOCC3)c2=N)cc1OC	none
O=C(CSc1c2c(nc3ccc(Cl)cc13)CCCC2)NCCCN1CCOCC1	TRPC6 inh -11.2 | TRPC4 spec 2 inactive | TRPC4 spec inactive | HEK293 MPD ctr 2-1 33.5% | HEK293 MPD ctr-1 inactive | TRPC6 block conf inactive | TRPC6 act conf inactive
Cc1ccc2c(c1)c1c(n2CC(O)CN2CCC(C)CC2)CCCC1 (stereo not given)	TRPC6 inh -5.8 | HEK293 MPD ctr-2 inactive | HEK293 MPD ctr 2-2 inactive | TRPC4/MOR mod 12% | TRPC4 ctr inh 2 54% | TRPC6 block conf 40% | TRPC6 act conf inactive
COC(=O)CC(N)c1ccc(OC)c2ccccc12 (stereo not given)	TRPC6 inh -5.26 | HEK293 MPD ctr-2 inactive | HEK293 MPD ctr 2-2 inactive | TRPC4/MOR mod inactive | TRPC4 ctr inh 2 inactive | TRPC6 block conf inactive | TRPC6 act conf inactive
O=C(COc1ccc(Cl)cc1Cl)Nc1ccc(CN2CCOCC2)cc1	none
Cc1nn(C)cc1C(C(=O)NC1CCCCC1)N(C(=O)Cc1cccs1)c1ccc(F)cc1 (stereo not given)	none
Nc1[nH]n2c(=O)cc(-c3ccccc3)nc2c1N=Nc1ccccc1	TRPC6 inh -8 | TRPC4 spec 2 50% | TRPC4 spec -20% | HEK293 MPD ctr 2-1 inactive | HEK293 MPD ctr-1 -316% | TRPC6 block conf 77% | TRPC6 act conf inactive
CCOc1cc(S(=O)(=O)N2CCN(C(=O)c3ccco3)CC2)ccc1F	TRPC4 PAM 22, TRPC6 inh -5.7 | HEK293 MPD ctr-2 inactive | HEK293 MPD ctr 2-2 inactive | TRPC4/MOR mod 42.0% | TRPC4 ctr inh 2 inactive | TRPC6 block conf 37.5%
Fc1cccc(Cc2noc(CN3CCN(C4CCc5ccccc5C4)CC3)n2)c1 (stereo not given)	TRPC6 inh -7.81 | TRPC4 spec 2 inactive | TRPC4 spec 13.6% | HEK293 MPD ctr 2-1 289.5% | HEK293 MPD ctr-1 12.7% | TRPC6 block conf inactive
Oc1[nH]c2ccc(Br)cc2c1N=NC(=S)NCC1CCCO1 (stereo not given)	TRPC6 inh -8.84 | TRPC4 spec 2 inactive | TRPC4 spec inactive | HEK293 MPD ctr 2-1 inactive | HEK293 MPD ctr-1 inactive | TRPC6 block conf inactive | TRPC6 act conf inactive
CS(=O)(=O)N(CC(O)CON=C1c2ccccc2-c2ccccc21)c1ccc(F)cc1 (stereo not given)	none
